According to ChEMBL document CHEMBL4673199, “Potent and selective A3 adenosine receptor antagonists bearing aminoesters as heterobifunctional moieties” (RSC Med Chem, 2021):

Columns and labels:
Adenosine receptor A3 = biological target: T1, Adenosine receptor A3 (Homo sapiens, UniProt P0DMS8); test: Displacement of [3H]-HEMADO from human A3 receptor expressed in CHO cell membrane by radioligand binding assay; assay type: cell membranes
T1 sequence (P0DMS8 whole entry): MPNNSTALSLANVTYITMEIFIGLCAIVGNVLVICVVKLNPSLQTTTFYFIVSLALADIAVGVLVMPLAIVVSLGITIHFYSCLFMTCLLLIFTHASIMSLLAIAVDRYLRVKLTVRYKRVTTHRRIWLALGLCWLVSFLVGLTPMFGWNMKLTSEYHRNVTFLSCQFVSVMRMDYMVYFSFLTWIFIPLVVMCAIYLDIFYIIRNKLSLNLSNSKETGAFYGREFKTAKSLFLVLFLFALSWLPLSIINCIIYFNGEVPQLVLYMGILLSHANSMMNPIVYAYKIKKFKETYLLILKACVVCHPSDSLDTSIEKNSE
In short: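 Membranes from CHO cells with human receptor: low-speed spin at 1,000 x g, then crude membranes pelleted at 100,000 x g. Resuspended in 50 mM Tris/HCl, 10 mM MgCl2, 1 mM EDTA, pH 8.25, stored at -80 °C. Radioligand at 1 nM; nonspecific binding with 100 µM R-PIA. Ki by SCTFIT, mean of 3-6 replicates.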

Adenosine receptor A2b = biological target: T2, Adenosine receptor A2b (Homo sapiens, UniProt P29275); test: Antagonist activity at human A2B receptor expressed in CHO cell membrane assessed as reduction in NECA-stimulated adenylyl cyclase activity in presence of [alpha32P]ATP; assay type: functional, cell membranes
T2 sequence (P29275 whole entry): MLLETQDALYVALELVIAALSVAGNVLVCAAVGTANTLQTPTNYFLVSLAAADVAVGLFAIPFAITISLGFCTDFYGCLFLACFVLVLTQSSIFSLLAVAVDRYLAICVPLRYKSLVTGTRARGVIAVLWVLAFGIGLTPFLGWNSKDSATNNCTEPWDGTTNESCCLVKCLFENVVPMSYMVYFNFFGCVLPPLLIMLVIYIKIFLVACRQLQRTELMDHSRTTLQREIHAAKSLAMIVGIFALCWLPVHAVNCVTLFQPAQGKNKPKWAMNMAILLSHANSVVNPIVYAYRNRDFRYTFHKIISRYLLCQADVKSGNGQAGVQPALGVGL

Adenosine receptor A2a = Adenosine receptor A2a (Homo sapiens, UniProt P29274); test: Displacement of [3H]-NECA from human A2A receptor expressed in CHO cell membrane by radioligand binding assay; assay type: cell membranes
Adenosine receptor A2a, sequence (P29274 whole entry): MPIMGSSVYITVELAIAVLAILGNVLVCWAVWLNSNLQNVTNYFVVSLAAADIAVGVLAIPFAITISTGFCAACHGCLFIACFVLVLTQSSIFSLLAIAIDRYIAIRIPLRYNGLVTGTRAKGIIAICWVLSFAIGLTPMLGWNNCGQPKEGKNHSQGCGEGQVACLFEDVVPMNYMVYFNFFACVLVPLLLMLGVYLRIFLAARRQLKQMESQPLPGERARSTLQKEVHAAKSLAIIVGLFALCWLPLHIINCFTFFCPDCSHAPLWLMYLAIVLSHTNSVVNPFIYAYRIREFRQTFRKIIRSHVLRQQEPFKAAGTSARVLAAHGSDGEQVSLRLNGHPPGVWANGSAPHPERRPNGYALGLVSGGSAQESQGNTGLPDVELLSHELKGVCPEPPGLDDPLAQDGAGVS
In short: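 Crude membrane fraction from transfected CHO cells, obtained by 1,000 x g then 100,000 x g centrifugation, in 50 mM Tris/HCl pH 7.4, stored at -80 °C. Radioligand at 10 nM; 100 µM R-PIA defined nonspecific binding. Ki computed with SCTFIT, mean of 3-6 replicates.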

Adenosine receptor A1 = biological target: T3, Adenosine receptor A1 (Homo sapiens, UniProt P30542); test: Displacement of [3H]CCPA from human A1 receptor expressed in CHO cell membrane by radioligand binding assay; assay type: cell membranes
T3 sequence (P30542 whole entry): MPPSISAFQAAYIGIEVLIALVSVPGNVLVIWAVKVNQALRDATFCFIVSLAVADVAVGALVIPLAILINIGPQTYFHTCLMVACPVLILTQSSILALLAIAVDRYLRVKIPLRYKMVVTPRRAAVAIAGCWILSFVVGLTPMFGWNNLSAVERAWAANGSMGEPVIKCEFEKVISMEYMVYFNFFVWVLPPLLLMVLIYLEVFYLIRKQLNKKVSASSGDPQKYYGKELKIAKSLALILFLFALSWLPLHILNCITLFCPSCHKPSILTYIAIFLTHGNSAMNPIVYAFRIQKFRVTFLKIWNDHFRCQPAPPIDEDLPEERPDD
In short: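 CHO membranes prepared by 1,000 x g clearing, then 100,000 x g sedimentation, resuspended in 50 mM Tris/HCl pH 7.4 and kept at -80 °C. Labelled with 1 nM radioligand; nonspecific binding with theophylline (1 mM). Ki values from SCTFIT, mean of 3-6 replicates.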

| Ki (Adenosine receptor A3) [µM] | IC50 (Adenosine receptor A2b) [µM] | Ki (Adenosine receptor A2a) [µM] | Ki (Adenosine receptor A1) [µM] | SMILES |
| --- | --- | --- | --- | --- |
| 0.108 | > 10 | 0.231 | 0.901 | CCOC(=O)CCCNc1nc2nn(C)cc2c2nc(-c3ccco3)nn12 |
| 0.0163 | > 10 | 0.445 | 0.552 | CCOC(=O)C[C@H](Nc1nc2nn(C)cc2c2nc(-c3ccco3)nn12)C(=O)OCC |
| 0.0597 |  | 0.889 | 1.57 | CCOC(=O)[C@@H](Cc1c[nH]c2ccccc12)Nc1nc2nn(C)cc2c2nc(-c3ccco3)nn12 |
| 0.0246 | > 10 | 1.3 | 0.617 | CCOC(=O)[C@H](Cc1ccc(O)cc1)Nc1nc2nn(C)cc2c2nc(-c3ccco3)nn12 |
| 0.0506 | > 10 | 1.3 | 1.82 | CCOC(=O)[C@H](Cc1ccccc1)Nc1nc2nn(C)cc2c2nc(-c3ccco3)nn12 |
| 0.113 | > 10 | 0.428 | 2.27 | COC(=O)[C@@H]1CCCN1c1nc2nn(C)cc2c2nc(-c3ccco3)nn12 |
| 0.00755 | > 10 | 2.67 | 0.919 | CCOC(=O)CC[C@H](Nc1nc2nn(C)cc2c2nc(-c3ccco3)nn12)C(=O)OCC |
| 0.000306 | > 10 | 0.86 | 0.173 | CCOC(=O)C(Nc1nc2nn(C)cc2c2nc(-c3ccco3)nn12)c1ccccc1 (racemic) |
| 0.0155 | > 10 | 0.82 | 2.2 | CCOC(=O)C(C)Nc1nc2nn(C)cc2c2nc(-c3ccco3)nn12 (racemic) |
| 0.0171 |  | 0.348 | 0.312 | CCOC(=O)C(CO)Nc1nc2nn(C)cc2c2nc(-c3ccco3)nn12 (racemic) |
| 0.0465 | > 10 | 0.376 | 0.882 | CCOC(=O)C(Nc1nc2nn(C)cc2c2nc(-c3ccco3)nn12)C(O)c1ccccc1 (racemic) |
| 0.00106 | > 10 | 0.551 | 0.388 | CCCCC(Nc1nc2nn(C)cc2c2nc(-c3ccco3)nn12)C(=O)OCC (racemic) |
| 0.0005 | > 10 | 0.398 | 0.322 | CCOC(=O)C(CC(C)C)Nc1nc2nn(C)cc2c2nc(-c3ccco3)nn12 (racemic) |
| 0.00172 | > 10 | 1.27 | 0.591 | CCOC(=O)C(Nc1nc2nn(C)cc2c2nc(-c3ccco3)nn12)C(C)C (racemic) |
